Assay results published in ChEMBL document CHEMBL1165853, “Hybrids of 3alpha-methoxyserrat-14-en-21beta-ol (PJ-1) and 3beta-methoxyserrat-14-en-21beta-ol (PJ-2) and various anti-oxidants as cancer chemopreventive agents” (Eur J Med Chem, 2010).
Active and inactive are the calls of the source. The calls are words filed in the database; no cut-off is given here.

Assays:
[1] = Cytotoxicity against human Raji cells assessed as cell viability at 1000 molar ratio by trypan blue staining method; type: cell-based; conditions: read-out: Activity
Method in brief: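 Viability was measured by trypan blue staining of Raji cells after the 48 h, 37 °C EBV-EA induction run (n-butyric acid 4 mmol plus TPA 32 pmol), with compound at 1000 mol ratio/32 pmol TPA.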

[2] = Inhibition of TPA-induced EBV-early antigen activation in human Raji cells assessed as EA activation after 48 hrs; type: cell-based, human gammaherpesvirus 4
Method in brief: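 Raji cells (EBV genome-carrying, virus non-producer Burkitt's lymphoma line; RPMI-1640 with 10% FBS) were seeded at 1×10⁶/mL and held 48 h at 37 °C with n-butyric acid (4 mmol), TPA (32 pmol) and test agent at 1000, 500, 100 or 10 mol ratio/32 pmol TPA. EA-positive cells were scored by indirect immunofluorescence with NPC patient serum, counting ≥500 cells, in triplicate. Results are expressed relative to the butyrate+TPA control (100%), and IC50 is given as mol ratio/32 pmol TPA.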

[3] = tested on: Mus musculus; experiment: Inhibition of DMBA-induced/TPA-promoted carcinogenesis in ICR mouse assessed as reduction of mouse bearing papillomas length at 85 nmol administered 1 hr before TPA treatment measured after 20 weeks; type: functional
Method in brief: (§1)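 In the two-stage mouse skin carcinogenesis model, DMBA was the initiator and TPA the promoter, and test agent was given at 85 nmol alongside DMBA/TPA. Papilloma-bearing mice (%), papillomas per mouse, and tumor length and width were followed through week 20 against a DMBA/TPA-only group.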

[4] = organism: Mus musculus; experiment: Toxicity in ICR mouse assessed as inflammation; type: organism-based; conditions: in vivo
[5] = tested on: Mus musculus; experiment: Inhibition of DMBA-induced/TPA-promoted carcinogenesis in ICR mouse assessed as reduction of mouse bearing papillomas at 85 nmol administered 1 hr before TPA treatment measured after 10 to 15 weeks; type: functional; method in brief: as §1
[6] = tested on: Mus musculus; experiment: Inhibition of DMBA-induced/TPA-promoted carcinogenesis in ICR mouse assessed as reduction of mouse bearing papillomas at 85 nmol administered 1 hr before TPA treatment measured after 20 weeks; type: functional; method in brief: as §1
[7] = organism: Mus musculus; experiment: Toxicity in ICR mouse assessed as change in body weight; type: organism-based; conditions: in vivo
[8] = tested on: Mus musculus; experiment: Inhibition of DMBA-induced/TPA-promoted carcinogenesis in ICR mouse assessed as reduction of mouse bearing papillomas number at 85 nmol administered 1 hr before TPA treatment measured after 20 weeks; type: functional; method in brief: as §1
[9] = tested on: Mus musculus; experiment: Inhibition of DMBA-induced/TPA-promoted carcinogenesis in ICR mouse assessed as reduction of mouse bearing papillomas width at 85 nmol administered 1 hr before TPA treatment measured after 20 weeks; type: functional; method in brief: as §1
[10] = organism: Mus musculus; experiment: Toxicity in ICR mouse assessed as lesional damage; type: organism-based; conditions: in vivo

IC50 [2] [molar ratio]	Structure (SMILES)	viability at 1000 molar ratio [1] [%]	further results
370	CO[C@@H]1CC[C@@]2(C)[C@@H](CC[C@@]3(C)CC4=CC[C@H]5C(C)(C)[C@H](OC(=O)CCC(=O)Oc6coc(CO)cc6=O)CC[C@]5(C)[C@H]4CC[C@@H]32)C1(C)C	70	
460	COc1cc(/C=C/C(O)/C=C(O)/C=C/c2ccc(OC(=O)CCC(=O)O[C@@H]3CC[C@]4(C)[C@H]5CC[C@H]6[C@@](C)(CC[C@H]7C(C)(C)[C@@H](OC)CC[C@@]76C)CC5=CC[C@H]4C3(C)C)c(OC)c2)ccc1O (stereo partly drawn)	60	
395	COc1cc(/C=C/C(O)=C/C(O)/C=C/c2ccc(OC(=O)CCC(=O)O[C@@H]3CC[C@]4(C)[C@H]5CC[C@H]6[C@@](C)(CC[C@H]7C(C)(C)[C@@H](OC)CC[C@@]76C)CC5=CC[C@H]4C3(C)C)c(OC)c2)ccc1OC(=O)CCC(=O)O[C@@H]1CC[C@]2(C)[C@H]3CC[C@H]4[C@@](C)(CC[C@H]5C(C)(C)[C@@H](OC)CC[C@@]54C)CC3=CC[C@H]2C1(C)C (stereo partly drawn)	60	
330	CO[C@H]1CC[C@@]2(C)[C@@H](CC[C@@]3(C)CC4=CC[C@H]5C(C)(C)[C@H](OC(=O)CCC(=O)Oc6ccc(-c7oc8cc(O)cc(O)c8c(=O)c7O)cc6O)CC[C@]5(C)[C@H]4CC[C@@H]32)C1(C)C	60	Activity [3]: 26 mm; Activity [4]: Non-toxic; inhibition (INH) [5]: 20%; inhibition (INH) [6]: 86.6%; Activity [7]: Non-toxic; papillomas per mouse [8]: 4.7 papillomas/mouse; Activity [9]: 24 mm; Activity [10]: Non-toxic
462	COc1cc(/C=C/C(O)=C/C(O)/C=C/c2ccc(OC(=O)CCC(=O)O[C@@H]3CC[C@]4(C)[C@H]5CC[C@H]6[C@@](C)(CC[C@H]7C(C)(C)[C@H](OC)CC[C@@]76C)CC5=CC[C@H]4C3(C)C)c(OC)c2)ccc1OC(=O)CCC(=O)O[C@@H]1CC[C@]2(C)[C@H]3CC[C@H]4[C@@](C)(CC[C@H]5C(C)(C)[C@H](OC)CC[C@@]54C)CC3=CC[C@H]2C1(C)C (stereo partly drawn)	60	
350	CO[C@@H]1CC[C@@]2(C)[C@@H](CC[C@@]3(C)CC4=CC[C@H]5C(C)(C)[C@H](OC(=O)CCC(=O)Oc6ccc(-c7oc8cc(O)cc(O)c8c(=O)c7O)cc6O)CC[C@]5(C)[C@H]4CC[C@@H]32)C1(C)C	60	Activity [3]: 28 mm; Activity [4]: Non-toxic; inhibition (INH) [5]: 26.6%; inhibition (INH) [6]: 73.3%; Activity [7]: Non-toxic; inhibition [8]: Active; Activity [9]: 25 mm; Activity [10]: Non-toxic
358	COc1cc(/C=C/C(O)/C=C(O)/C=C/c2ccc(OC(=O)CC(=O)O[C@@H]3CC[C@]4(C)[C@H]5CC[C@H]6[C@@](C)(CC[C@H]7C(C)(C)[C@@H](OC)CC[C@@]76C)CC5=CC[C@H]4C3(C)C)c(OC)c2)ccc1O (stereo partly drawn)	60	
393	COc1cc(/C=C/C(O)/C=C(O)/C=C/c2ccc(OC(=O)CCC(=O)O[C@@H]3CC[C@]4(C)[C@H]5CC[C@H]6[C@@](C)(CC[C@H]7C(C)(C)[C@H](OC)CC[C@@]76C)CC5=CC[C@H]4C3(C)C)c(OC)c2)ccc1O (stereo partly drawn)	60	
338	COc1cc(/C=C/C(=O)CC(O)/C=C/c2ccc(OC(=O)CC(=O)O[C@@H]3CC[C@]4(C)[C@H]5CC[C@H]6[C@@](C)(CC[C@H]7C(C)(C)[C@@H](OC)CC[C@@]76C)CC5=CC[C@H]4C3(C)C)c(OC)c2)ccc1OC(=O)CC(=O)O[C@@H]1CC[C@]2(C)[C@H]3CC[C@H]4[C@@](C)(CC[C@H]5C(C)(C)[C@@H](OC)CC[C@@]54C)CC3=CC[C@H]2C1(C)C (stereo partly drawn)	60	
354	COc1cc(/C=C/C(O)/C=C(O)/C=C/c2ccc(OC(=O)CC(=O)O[C@@H]3CC[C@]4(C)[C@H]5CC[C@H]6[C@@](C)(CC[C@H]7C(C)(C)[C@H](OC)CC[C@@]76C)CC5=CC[C@H]4C3(C)C)c(OC)c2)ccc1O (stereo partly drawn)	60	
335	COc1cc(/C=C/C(O)=C/C(O)/C=C/c2ccc(OC(=O)CC(=O)O[C@@H]3CC[C@]4(C)[C@H]5CC[C@H]6[C@@](C)(CC[C@H]7C(C)(C)[C@H](OC)CC[C@@]76C)CC5=CC[C@H]4C3(C)C)c(OC)c2)ccc1OC(=O)CC(=O)O[C@@H]1CC[C@]2(C)[C@H]3CC[C@H]4[C@@](C)(CC[C@H]5C(C)(C)[C@H](OC)CC[C@@]54C)CC3=CC[C@H]2C1(C)C (stereo partly drawn)	60	

More lines, now with the values behind:

Structure (SMILES)	IC50 [2] [molar ratio]	viability at 1000 molar ratio [1] [%]	further results
CO[C@H]1CC[C@@]2(C)[C@@H](CC[C@@]3(C)CC4=CC[C@H]5C(C)(C)[C@H](OC(=O)Nc6ccccc6)CC[C@]5(C)[C@H]4CC[C@@H]32)C1(C)C	459	60	
CC1(C)CC[C@]2(C(=O)O)CC[C@]3(C)C(=CC[C@@H]4[C@@]5(C)CC[C@H](O)C(C)(C)[C@@H]5CC[C@]43C)[C@@H]2C1 [OLEANOLIC_ACID]	449		
CO[C@H]1CC[C@@]2(C)[C@@H](CC[C@@]3(C)CC4=CC[C@H]5C(C)(C)[C@H](OC(=O)CCC(=O)Oc6coc(CO)cc6=O)CC[C@]5(C)[C@H]4CC[C@@H]32)C1(C)C	371	70	
CO[C@H]1CC[C@@]2(C)[C@@H](CC[C@@]3(C)CC4=CC[C@H]5C(C)(C)[C@H](OC(=S)Nc6ccccc6)CC[C@]5(C)[C@H]4CC[C@@H]32)C1(C)C	460	60	
CO[C@H]1CC[C@@]2(C)[C@@H](CC[C@@]3(C)CC4=CC[C@H]5C(C)(C)[C@H](OC(=O)Nc6ccccc6Cl)CC[C@]5(C)[C@H]4CC[C@@H]32)C1(C)C	468	50	
CO[C@H]1CC[C@@]2(C)[C@@H](CC[C@@]3(C)CC4=CC[C@H]5C(C)(C)[C@H](OC(=O)NS(=O)(=O)c6ccc(C)cc6)CC[C@]5(C)[C@H]4CC[C@@H]32)C1(C)C	461	60	
CO[C@H]1CC[C@@]2(C)[C@@H](CC[C@@]3(C)CC4=CC[C@H]5C(C)(C)[C@H](OC(=O)CCl)CC[C@]5(C)[C@H]4CC[C@@H]32)C1(C)C	473	60	
CO[C@H]1CC[C@@]2(C)[C@@H](CC[C@@]3(C)CC4=CC[C@H]5C(C)(C)[C@H](OC(N)=O)CC[C@]5(C)[C@H]4CC[C@@H]32)C1(C)C	470	60	
